Assay results of several laboratories.
Each line is one published result; the experiments were not run side by side. pEC50, pIC50: −log10 of the molar value.
Cell line: HepG2
Effect on: cell growth or viability

The pIC50 of `Clc1ccc(-c2nc3ccccc3n2Cc2ccccc2)cc1` is reported as 4.33 (MTT).
For `Cc1cc(=O)oc2ccc(-c3cc(-c4ccccc4)nc(N)n3)c(O)c12`, the inhibition was 0% (MTT; 2 µg/mL, 72 h).
With `Cc1ccc2nc(-c3ccc([N+](=O)[O-])cc3)n(Cc3ccc(Cl)cc3)c2c1` the pIC50 was 5.26 (MTT).
For `CC(C)c1ccc(/C=C2\SC(=S)N(CC(=O)Nc3ccccc3)C2=O)cc1`, the inhibition was 17.5% (MTT; 10 µM).
`COc1cccc(-c2nc3ccccc3[nH]2)c1` has a pIC50 of 4.33 (MTT; 48 h).
With `Cc1cc(Nc2ccc(C(=O)N/N=C/c3ccc(N(C)C)cc3)cc2)c2cccc(O)c2n1` the inhibition was 40.8% (MTT; 20 µM).
`COc1ccc(NC(=O)c2c(Nc3ccccc3)sc(C#N)c2NC(=O)CNc2ccc(O)cc2)cc1` gave a viability of 61.6% (SRB; 10 µM, 48 h).
The GI50 of `CC(C)(CO)Cn1nc(-c2ccc3cc(OC4CC4)ccc3c2)c2c(N)ncnc21` is reported as greater than 10 µM.
`COc1cccc(-c2nc3ccc(C)cc3[nH]2)c1` gave a pIC50 of 4.57 (MTT; 48 h).
For `O=C(CN1C(=O)/C(=C/c2cccc(Cl)c2)SC1=S)Nc1ccccc1`, the inhibition was 10% (MTT; 10 µM).
For `COc1ccc(NC(=O)c2c(Nc3ccccc3)sc(C#N)c2NC(=O)CNc2ccccc2Cl)cc1`, the viability was 79.2% (SRB; 10 µM, 48 h).
The IC50 of `COc1cccc2c1C(=O)c1c(O)c3c(c(O)c1C2=O)C[C@@](O)(C(=O)CO)C[C@@H]3O[C@H]1C[C@H](N)[C@H](O)[C@H](C)O1` is reported as 0.12 µg/mL (MTT; 48 h).
For `CCNC(=O)c1cn(CC)c2cc(N3CCC(C)CC3)c(F)cc2c1=O`, the pEC50 was less than 4.40 (ATP luminescence; 48 h).
`COc1ccc(NC(=O)c2c(Nc3ccccc3)sc(C#N)c2NC(=O)CNc2ccc(OC)c(OC)c2)cc1` gave a viability of 100% (SRB; 1 nM, 48 h).
With `CCN(CC)C/C=N/NC(=O)Nc1cc2c(Nc3ccc(F)c(Cl)c3)ncnc2cc1OC` the pIC50 was 5.67 (MTT; 72 h).
`COc1ccc(/C=C2\SC(=S)N(CC(=O)Nc3ccccc3)C2=O)cc1` gave an inhibition of 13.6% (MTT; 10 µM).
`CCOC(=O)c1ccc(NC(=O)C2=C3C(=Nc4ccccc43)NC2=O)cc1` gave a viability of 42.7% (MTT; 50 µM, 24 h).
For `COc1ccc(NC(=O)c2c(Nc3ccccc3)sc(C(=O)NN=Cc3ccc(Cl)cc3)c2NC(C)=O)cc1`, the viability was 95.2% (SRB; 10 nM, 48 h).
With `Cc1cc(Nc2ccc(C(=O)N/N=C/c3cc4ccccc4[nH]3)cc2)c2cccc(O)c2n1` the inhibition was 54.1% (MTT; 20 µM).
With `CCn1cc(-c2nc(C)no2)c(=O)c2cc(F)c(N3CCCC(C)C3)cc21` (stereo not drawn) the pEC50 was less than 4.40 (ATP luminescence; 48 h).
`Cc1ccc2nc(-c3ccc4c(c3)OCO4)[nH]c2c1` has a pIC50 of 4.10 (MTT; 48 h).
With `O=C(CN1C(=O)/C(=C/c2ccc[nH]2)SC1=S)Nc1ccccc1` the inhibition was 9.65% (MTT; 10 µM).
`c1ccc2[nH]c(-c3ccc4c(c3)OCO4)nc2c1` has a pIC50 of less than 4.00 (MTT; 48 h).
`Cc1cc(=O)oc2ccc(-c3cc(-c4cccs4)nc(N)n3)c(O)c12` gave an inhibition of 36% (MTT; 128 µg/mL, 72 h).
`O=[N+]([O-])c1ccc(-c2nc3ccccc3n2Cc2ccccc2)cc1` gave a pIC50 of 5.11 (MTT).
`CCOC(=O)c1ccc(-n2c(C)cc(/C=C/c3ccc(OC)cc3)c(C#N)c2=O)cc1` has a viability of 100% (MTT; 3.125 µM, 24 h).
`COc1ccc(-c2cc(-c3ccc4oc(=O)cc(C)c4c3O)nc(N)n2)cc1` gave an inhibition of 0% (MTT; 8 µg/mL, 72 h).
For `COc1ccc(NC(=O)c2c(Nc3ccccc3)sc(C(=O)NN=Cc3ccc(C)cc3)c2NC(C)=O)cc1`, the viability was 57.3% (SRB; 100 µM, 48 h).
The pIC50 of `CN1CCN(CCn2cccc2/C=N/NC(=O)Nc2cc3c(Nc4ccc(F)c(Cl)c4)ncnc3cc2O[C@H]2CCOC2)CC1` is reported as 6.82 (MTT; 72 h).
With `COc1ccc(NC(=O)c2c(Nc3ccccc3)sc(C(=O)NN=Cc3ccccc3)c2NC(C)=O)cc1` the viability was 72% (SRB; 1 µM, 48 h).
`CC(=O)Nc1cccc(-n2c(=O)n(C3CC3)c(=O)c3c(Nc4ccc(I)cc4F)n(C)c(=O)c(C)c32)c1` has a viability of 99.5% (resazurin; 780 pM, 72 h).
The pEC50 of `CCn1cc(-c2nc(C)no2)c(=O)c2cc(F)c(N3CCC4(CC3)CC4)cc21` is reported as less than 4.40 (ATP luminescence; 48 h).
With `COc1cccc(NC(=O)CN2C(=O)/C(=C/c3ccccc3)SC2=S)c1` the inhibition was 11.8% (MTT; 10 µM).
The inhibition of `Cc1cc(=O)oc2ccc(-c3cc(-c4ccc(Cl)cc4)nc(N)n3)c(O)c12` is reported as 65% (MTT; 32 µg/mL, 72 h).
For `CCOC(=O)c1ccc(-n2c(N)c(C#N)c(CC#N)c(C#N)c2=O)cc1`, the viability was 100% (MTT; 1.56 µM, 24 h).
For `COc1ccc(NC(=O)c2c(Nc3ccccc3)sc(C(=O)NN=Cc3cc(OC)c(OC)c(OC)c3)c2NC(C)=O)cc1`, the viability was 97.3% (SRB; 1 nM, 48 h).
`CCn1cc(-c2nc(C)no2)c(=O)c2cc(F)c(N3CCN(C)CC3)cc21` has a pEC50 of less than 4.40 (ATP luminescence; 48 h).
With `Cc1cc(=O)oc2ccc(-c3cc(-c4cccc(Cl)c4)nc(N)n3)c(O)c12` the inhibition was 19% (MTT; 32 µg/mL, 72 h).
For `CSc1ccc(-c2nc3ccc(C)cc3n2Cc2ccccc2)cc1`, the pIC50 was 4.75 (MTT).
With `CCOC(=O)c1ccc(-n2c(C)cc(C)c(C#N)c2=O)cc1` the viability was 64.7% (MTT; 25 µM, 24 h).
`CCn1cc(-c2nc(C)no2)c(=O)c2cc(F)c(N3CCCCCC3)cc21` has a pEC50 of less than 4.40 (ATP luminescence; 48 h).
`COc1ccc(NC(=O)c2c(Nc3ccccc3)sc(C#N)c2NC(=O)CNc2ccc(Br)cc2)cc1` has a viability of 70.4% (SRB; 0.1 µM, 48 h).
The viability of `CCOC(=O)c1ccc(N2C(N)=C(C#N)C3(C(=O)Nc4ccccc43)C(C#N)=C2O)cc1` (stereo not drawn) is reported as 37.7% (MTT; 12.5 µM, 24 h).
With `CCn1cc(-c2ccccn2)c(=O)c2cc(F)c(N3CCC(C)CC3)cc21` the pEC50 was less than 4.40 (ATP luminescence; 48 h).
`COc1ccccc1/C=C1\SC(=S)N(CC(=O)Nc2ccccc2)C1=O` gave an inhibition of 25.6% (MTT; 10 µM).
`CCOC(=O)c1ccc(-n2c(-c3ccc(C)cc3)cc(-c3ccc(O)cc3)c(C#N)c2=O)cc1` gave a viability of 88% (MTT; 3.125 µM, 24 h).
For `Cc1cc(=O)oc2ccc(-c3cc(-c4ccc(Br)cc4)nc(N)n3)c(O)c12`, the inhibition was 0% (MTT; 8 µg/mL, 72 h).
For `O=C(CN1C(=O)/C(=C/C2CC2)SC1=S)Nc1ccccc1`, the inhibition was 11% (MTT; 10 µM).
